Rin1-Abl PPI inh = inhibitors of human Rin1-Abl protein interaction | TR-FRET Rin1/Abl binding, biochemical | inhibition, % at 7.35 µM | actives 0.4% (n = 360,000) | AID 588664; in the data active = inhibition above about 5%, passing the limit was not always enough
Target sequence (P00519 whole entry, looked up): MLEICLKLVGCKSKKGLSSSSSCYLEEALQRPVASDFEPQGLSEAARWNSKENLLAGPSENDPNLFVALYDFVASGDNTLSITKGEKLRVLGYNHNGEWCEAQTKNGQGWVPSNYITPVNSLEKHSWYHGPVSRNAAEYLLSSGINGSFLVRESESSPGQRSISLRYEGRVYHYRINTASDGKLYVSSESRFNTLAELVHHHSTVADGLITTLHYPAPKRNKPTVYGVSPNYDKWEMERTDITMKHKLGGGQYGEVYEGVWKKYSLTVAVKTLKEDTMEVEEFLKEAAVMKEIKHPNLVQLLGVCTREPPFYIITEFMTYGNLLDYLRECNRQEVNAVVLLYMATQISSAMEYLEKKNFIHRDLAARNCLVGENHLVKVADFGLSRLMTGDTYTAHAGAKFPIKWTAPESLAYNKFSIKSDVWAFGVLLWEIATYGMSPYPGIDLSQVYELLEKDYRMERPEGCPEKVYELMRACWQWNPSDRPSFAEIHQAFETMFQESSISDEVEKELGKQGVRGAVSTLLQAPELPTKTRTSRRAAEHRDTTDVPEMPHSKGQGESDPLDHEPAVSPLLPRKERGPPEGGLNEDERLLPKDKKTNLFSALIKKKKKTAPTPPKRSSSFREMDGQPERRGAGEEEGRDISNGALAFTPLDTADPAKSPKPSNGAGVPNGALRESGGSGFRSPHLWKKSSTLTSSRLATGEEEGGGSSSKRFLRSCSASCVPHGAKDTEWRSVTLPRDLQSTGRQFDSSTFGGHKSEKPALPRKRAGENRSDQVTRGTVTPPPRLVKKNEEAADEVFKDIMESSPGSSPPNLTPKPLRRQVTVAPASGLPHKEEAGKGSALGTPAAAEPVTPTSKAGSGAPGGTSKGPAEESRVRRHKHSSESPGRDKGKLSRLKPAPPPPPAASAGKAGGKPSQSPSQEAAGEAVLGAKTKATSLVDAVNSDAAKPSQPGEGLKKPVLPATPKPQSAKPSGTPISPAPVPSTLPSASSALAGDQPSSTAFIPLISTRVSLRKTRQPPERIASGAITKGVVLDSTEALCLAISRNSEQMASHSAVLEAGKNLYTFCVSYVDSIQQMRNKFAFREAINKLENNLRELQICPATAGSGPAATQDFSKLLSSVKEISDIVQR
Target sequence (Q13671 whole entry, looked up): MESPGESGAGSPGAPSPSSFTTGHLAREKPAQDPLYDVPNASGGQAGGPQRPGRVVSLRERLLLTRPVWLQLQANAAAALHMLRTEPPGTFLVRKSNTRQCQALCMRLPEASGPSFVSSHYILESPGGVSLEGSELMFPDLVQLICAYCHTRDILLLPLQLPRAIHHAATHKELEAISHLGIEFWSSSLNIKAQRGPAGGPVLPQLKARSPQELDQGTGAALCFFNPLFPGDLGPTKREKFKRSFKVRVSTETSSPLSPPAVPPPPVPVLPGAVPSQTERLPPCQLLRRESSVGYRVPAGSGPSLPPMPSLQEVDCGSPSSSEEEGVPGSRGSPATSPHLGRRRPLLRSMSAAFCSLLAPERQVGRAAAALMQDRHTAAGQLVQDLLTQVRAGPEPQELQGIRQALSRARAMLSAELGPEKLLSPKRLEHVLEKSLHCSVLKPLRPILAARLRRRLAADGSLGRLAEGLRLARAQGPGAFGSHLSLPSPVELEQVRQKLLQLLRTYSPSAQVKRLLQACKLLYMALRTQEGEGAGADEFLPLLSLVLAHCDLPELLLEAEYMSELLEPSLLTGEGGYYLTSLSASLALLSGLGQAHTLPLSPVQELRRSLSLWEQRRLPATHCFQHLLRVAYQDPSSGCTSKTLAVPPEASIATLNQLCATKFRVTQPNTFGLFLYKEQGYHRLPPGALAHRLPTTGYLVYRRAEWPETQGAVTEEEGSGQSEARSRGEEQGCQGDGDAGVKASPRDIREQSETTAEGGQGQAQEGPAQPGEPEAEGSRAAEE
SR-BI HDL uptake = blocks mouse SR-BI lipid uptake from DiI-HDL; ldlA[mSR-BI] CHO cells, DiI-HDL uptake fluorescence, 3 h; inhibition, % at 12.5 µM; Q61009; actives 0.96% (n = 320,000); AID 488896;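 active = mean replicate inhibition of at least 70% and a set share of replicates each scoring 70 or more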;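 also: 0% = median of neutral control wells and 100% = median of positive control wells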
SR-BI uptake up = SR-BI HDL lipid transfer activation; CHO ldlA[mSR-BI] cells, DiI-HDL uptake fluorescence, 3 h; 100 = double the neutral-control signal; activation, % at 12.5 µM; actives 0.096% (n = 320,000);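 active = mean replicate activation of at least 60% and every replicate at or above 60%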;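 also: 0% = median plate neutral-control signal and 100% = twice that signal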
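Material: SR-BI-overexpressing, LDLR-lacking CHO cells; schedule: compound exposure 3 h, 37 °C; reagent: DiI-labelled HDL at 10 µg/mL final; technique: bottom-read fluorescence, 550/595 nm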
GRK2 inh = inhibitors of human GRK2 displacing RNA aptamer; P25098; bead flow cytometry, FAM-aptamer displacement from GRK2; inhibition of aptamer binding, % at 10 µM; actives 0.59% (n = 330,000); AID 488847;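 active = inhibition of aptamer binding above 40%, roughly 3 SD of noise, on plates passing a quality check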;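 also: median bead fluorescence of bound FAM aptamer so fluorescent compounds give negative values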
Active calls of the source: *; . = no result given. Most compounds without a hit are left out; they make up all but 1.9% or so of the library.

SMILES	Rin1-Abl PPI inh	SR-BI HDL uptake	SR-BI uptake up	GRK2 inh
CCCNC(=O)C(CC)NC(=O)c1ccc(C#N)cc1 (centres undefined)	5	-62	62*	0
CCCc1cc(C(=O)OC)c2ccccc2n1	2	-77	77*	0
Cc1cc(Br)ccc1OCC(=O)NNC(=O)c1ccc(NC(=O)C2CC2)cc1	2	47	-47	1
Oc1ccccc1C=NNc1nc2ccccc2s1	1	101*	-101	.
Oc1ccccc1C=NNC(=S)NN=Cc1ccccc1O	4	133*	-133	.
Cc1ccc(NC(=O)c2ccccc2OCC(=O)c2ccccc2)cc1	-2	78*	-78	0
CCOc1cc(NC(=O)c2cccs2)c(OCC)cc1NC(=O)c1ccccn1	2	68	-68	0
CNC(=O)c1[nH]cnc1C(=O)Nc1ccc(C)cc1	5	5	-5	0
COc1ccc(C(=O)NNc2ccccc2)cc1	0	-3	3	1
COc1ccc(C(=O)Nc2nc3ccc(S(C)(=O)=O)cc3s2)cc1OC	-5	78*	-78	0
CCOC(=O)N1CCN(CCC(=O)Nc2ccc(Br)cc2)CC1	0	0	0	0
CC(C#N)(CCc1ccccn1)CCc1ccccn1	0	-13	13	.
O=C(c1cnn2c(C(F)F)cc(-c3ccccc3)nc12)N1CCN(Cc2ccc3c(c2)OCO3)CC1	-2	78*	.	4
O=C(CN1CCN(CC(=O)Nc2ccccc2F)CC1)Nc1cccc(F)c1	3	1	-1	.
Cc1ccc(-n2nc3cc(C)c(N)cc3n2)cc1	2	43	-43	0
COc1ccc(N2CCN(c3nc4c(c(=O)n(C)c(=O)n4C)n3CCCc3ccccc3)CC2)cc1	-2	-373	373*	0
COc1cccc(-c2nc(CS(=O)(=O)CC(=O)NC3CCCC3)c(C)o2)c1	-1	9	-9	0
O=C(N[C@@H](Cc1ccccc1)C(=O)OCc1ccccc1)c1ccco1	-3	-5	5	0
Cc1nn(-c2ccccc2)c(N2CCCC2)c1/C=N/NC(=O)c1cc(-c2cccnc2)nc2ccccc12	4	89*	-89	0
C=CCNC(=O)c1ccc2nc(-c3ccccc3)c(-c3ccccc3)nc2c1	-4	16	-16	1
O=C(CN1C(=O)C2C3C=CC(C4CC34)C2C1=O)Nc1cnc2ccccc2c1 (centres undefined)	1	-4	4	1
COc1ccc(-c2cc(C(=O)Nc3sc4c(c3C#N)CCCC4)c3ccccc3n2)cc1OC	-2	85*	-85	3
COc1ccc(C)cc1NC(=O)C1CCN(C(=O)Cc2ccccc2)CC1	-3	76*	-76	0
Cc1ccccc1S(=O)(=O)NC(=O)C1(C)CCN1C(=O)CC1CCCCC1 (centres undefined)	-6	.	.	.
CNC(=O)c1cccc(NC(=O)c2cc(-c3ccccc3)nc3c2cnn3C(C)C)c1	2	82*	-82	0
SMILES	Rin1-Abl PPI inh	SR-BI HDL uptake	SR-BI uptake up	GRK2 inh
COc1cc(OC)c(NC(=S)Nc2cccc(C(C)=O)c2)cc1Cl	3	87*	-87	0
Cc1ccc(-c2cc(C(=O)N/N=C/c3c(C)nn(C)c3C)c3ccccc3n2)cc1C	-4	86*	-86	0
O=C(CCn1cccn1)N1CCCC(Nc2ccc(F)c(F)c2)C1 (centres undefined)	-2	.	.	.
CCn1c2ccccc2nc2cc3c(cc21)c(Cl)c(=O)c1ccccc13	-3	.	.	.
Cc1ccc(S(=O)(=O)N(C(=O)c2ccncc2)c2ccc(OC(=O)c3ccncc3)c3ccccc23)c(C)c1	2	-18	18	0
CCOc1ccc2ccccc2c1/C=N\NC(=O)c1ccc([N+](=O)[O-])cc1	-3	78*	-78	1
Cc1nn(-c2ccccc2)c2c1C(c1ccc(O)c(O)c1)N1C(=N2)C(Nc2ccccc2)=Nc2ccccc21 (centres undefined)	0	17	-17	9
CCCNC(=O)N(C)C[C@@H]1Oc2cc(C#CC(C)(C)O)ccc2S(=O)(=O)N([C@H](C)CO)C[C@H]1C	0	.	.	.
Cc1cccc(COc2ccccc2C(=O)OCC(=O)N(C)c2c(N)n(Cc3ccccc3)c(=O)[nH]c2=O)c1	-1	87*	-87	2
CCCS(=O)(=O)NC(=O)C1(C)CCN(C(=O)/C=C/c2ccccc2)C1 (centres undefined)	-2	.	.	.
Cc1ccc(S(=O)(=O)N(C(=O)c2ccncc2)c2ccc(OC(=O)c3ccncc3)c3ccccc23)cc1	-2	-430	430*	2
CCOc1ccc(C=NNC(=O)c2ccc(-n3cnnn3)cc2)cc1	2	10	-10	0
O=C(N/N=C/c1cc(Br)ccc1O)c1ccncc1	-4	120*	-120	4
C/C(=N\NC(=O)c1nnn(-c2nonc2N)c1-c1ccccc1)c1ccccc1O	-2	86*	-86	0
COc1ccc(CN2CCN(C(=O)C3CCN(S(=O)(=O)c4cccs4)CC3)CC2)c(OC)c1OC	2	76*	-76	0
O=C(CNC(=O)c1ccc(S(=O)(=O)N2CCCC2)cc1)N/N=C/c1ccc(Cl)cc1	0	72*	-72	0
Cc1ccc(F)c(S(=O)(=O)NC(=O)C2(C)CCN2C(=O)CC(c2ccccc2)c2ccccc2)c1 (centres undefined)	0	.	.	.
COc1ccc(OC)c(NC(=O)Nc2nnc([C@H]3C[C@H](O)[C@@H](CO)O3)s2)c1	-2	.	.	.
COc1ccc(C(CC(=O)O)c2cc(OC)c(OC)c(OC)c2)cc1OC (centres undefined)	2	-430	430*	.
COc1ccc(CNC(=O)/C=C/[C@H]2O[C@@H](n3ccc(=O)[nH]c3=O)[C@H](O)[C@@H]2O)cc1	3	.	.	.
CCc1nc2ccc(C(=O)Nc3ccc(C(=O)N(C)C)cc3)cn2c1N(C)CCCc1ccccc1	0	.	.	.
Cn1c(=O)c2c(nc(-n3ccnc3)n2C)n(C)c1=O	4	-11	11	0
CCOC(=O)CS(=O)(=O)c1nc(-c2ccccc2)cc(C(F)(F)F)n1	0	98*	-98	0
Cc1cc(C(=O)N/N=C/c2cc(Br)ccc2OC(=O)c2ccccc2Cl)n[nH]1	-2	87*	-87	0
Cc1cccc(NS(=O)(=O)c2ccc(C)c(C(=O)NNC(=O)c3csc(N4CCOCC4)n3)c2)c1	-2	18	-18	.
COc1cc(-c2noc(C)c2/C=C/c2ccc(OC(C)=O)cc2)cc(OC)c1OC	-2	75*	-75	0
CC(=O)/C(N=Nc1c(C)n(C)n(-c2ccccc2)c1=O)=C(\C)O	-5	-5	5	2
CCOC(=O)c1c(C)nc(C)c(C(=O)OCC)c1-c1ccc(O)c(OC)c1	5	-28	28	0
